Experimental data reported in ChEMBL document CHEMBL1137710, “Synthesis and in vitro antitumor activity of new quinoxaline derivatives” (2009).

How the values were obtained:
Format in all cases: functional
NCI-H460 [1] = assay: Anticancer activity against human NCI-H460 cells assessed as cell growth at 100 uM after 48 hrs by sulforhodamine B assay; settings: NCI-H460, 48 h, read-out: Activity
MCF7 [2] = assay: Anticancer activity against human MCF7 cells assessed as cell growth at 100 uM after 48 hrs by sulforhodamine B assay; settings: MCF7, 48 h, read-out: Activity
SF-268 [3] = assay: Anticancer activity against human SF268 cells assessed as cell growth at 100 uM after 48 hrs by sulforhodamine B assay; settings: SF-268, 48 h, read-out: Activity
[4] = Growth inhibition of human […] cells after 48 hrs by sulforhodamine B assay
Procedure, shortened: (§1)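 NCI 60-human-tumor-cell-line panel, with compounds tested over a 5-log dose range. Values are taken from dose-response curves as log10 molar concentrations: GI50 is 50% net growth inhibition, TGI is total growth inhibition, and LC50 is 50% net cell death.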

A549 = assay: Growth inhibition of human A549 cells after 48 hrs by sulforhodamine B assay; settings: A549, 48 h; procedure, shortened: as §1
NCI-H23 = assay: Growth inhibition of human NCI-H23 cells after 48 hrs by sulforhodamine B assay; settings: NCI-H23, 48 h; procedure, shortened: as §1
NCI-H460 [5] = assay: Growth inhibition of human NCI-H460 cells after 48 hrs by sulforhodamine B assay; settings: NCI-H460, 48 h; procedure, shortened: as §1
COLO 205 = assay: Growth inhibition of human COLO205 cells after 48 hrs by sulforhodamine B assay; settings: COLO 205, 48 h; procedure, shortened: as §1
SW-620 = assay: Growth inhibition of human SW620 cells after 48 hrs by sulforhodamine B assay; settings: SW-620, 48 h
Procedure, shortened: (§2)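 Run in the NCI 60-human-tumour-cell-line panel, tested over a 5-log dose range. Dose–response curves gave three values per cell line, each as a log10 molar concentration: GI50 (50% inhibition of net cell growth), TGI (total inhibition of net growth) and LC50 (50% net cell death). The mean graph midpoint is the arithmetic mean over all lines, with insensitive lines entered at the highest concentration tested.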

SF-268 [6] = assay: Growth inhibition of human SF268 cells after 48 hrs by sulforhodamine B assay; settings: SF-268, 48 h; procedure, shortened: as §1
SF-295 = assay: Growth inhibition of human SF295 cells after 48 hrs by sulforhodamine B assay; settings: SF-295, 48 h; procedure, shortened: as §1
SNB-19 = assay: Growth inhibition of human SNB19 cells after 48 hrs by sulforhodamine B assay; settings: SNB-19, 48 h; procedure, shortened: as §2
U-251 = assay: Growth inhibition of human U251 cells after 48 hrs by sulforhodamine B assay; settings: U-251, 48 h; procedure, shortened: as §2
M14 = assay: Growth inhibition of human M14 cells after 48 hrs by sulforhodamine B assay; settings: M14, 48 h; procedure, shortened: as §1
SK-MEL-28 = assay: Growth inhibition of human SK-MEL-28 cells after 48 hrs by sulforhodamine B assay; settings: SK-MEL-28, 48 h; procedure, shortened: as §1
SK-MEL-5 = assay: Growth inhibition of human SK-MEL-5 cells after 48 hrs by sulforhodamine B assay; settings: SK-MEL-5, 48 h; procedure, shortened: as §1
UACC-257 = assay: Growth inhibition of human UACC257 cells after 48 hrs by sulforhodamine B assay; settings: UACC-257, 48 h; procedure, shortened: as §2
UACC-62 = assay: Growth inhibition of human UACC62 cells after 48 hrs by sulforhodamine B assay; settings: UACC-62, 48 h; procedure, shortened: as §2
IGROV-1 = assay: Growth inhibition of human IGROV1 cells after 48 hrs by sulforhodamine B assay; settings: IGROV-1, 48 h; procedure, shortened: as §1
OVCAR-4 = assay: Growth inhibition of human OVCAR4 cells after 48 hrs by sulforhodamine B assay; settings: OVCAR-4, 48 h; procedure, shortened: as §1
OVCAR-8 = assay: Growth inhibition of human OVCAR8 cells after 48 hrs by sulforhodamine B assay; settings: OVCAR-8, 48 h; procedure, shortened: as §1
SK-OV-3 = assay: Growth inhibition of human SKOV3 cells after 48 hrs by sulforhodamine B assay; settings: SK-OV-3, 48 h; procedure, shortened: as §1
RXF 393 = assay: Growth inhibition of human RXF393 cells after 48 hrs by sulforhodamine B assay; settings: RXF 393, 48 h; procedure, shortened: as §1
TK-10 = assay: Growth inhibition of human TK10 cells after 48 hrs by sulforhodamine B assay; settings: TK-10, 48 h; procedure, shortened: as §2
PC-3 = assay: Growth inhibition of human PC3 cells after 48 hrs by sulforhodamine B assay; settings: PC-3, 48 h; procedure, shortened: as §1
DU-145 = assay: Growth inhibition of human DU145 cells after 48 hrs by sulforhodamine B assay; settings: DU-145, 48 h; procedure, shortened: as §1
MDA-MB-231 = assay: Growth inhibition of human MDA-MB-231 cells after 48 hrs by sulforhodamine B assay; settings: MDA-MB-231, 48 h; procedure, shortened: as §1
MDA-MB-435 = assay: Growth inhibition of human MDA-MB-435 cells after 48 hrs by sulforhodamine B assay; settings: MDA-MB-435, 48 h; procedure, shortened: as §1
MCF7 [7] = assay: Growth inhibition of human MCF7 cells after 48 hrs by sulforhodamine B assay; settings: MCF7, 48 h; procedure, shortened: as §1
[8] = read-out: pLC50 (the source's name) (converted)

Question: With `COc1ccc(CNc2nc3cc(N)cc(N)c3nc2-c2ccccc2)cc1OC` as the compound, how does the growth at 100 µM (NCI-H460 [1]) read?
Answer: 3%

Question: What about the growth at 100 µM (MCF7 [2]) of the same compound?
Answer: 0%

Question: And the growth at 100 µM (SF-268 [3])?
Answer: 47%

Question: What about the GI50 [4] of the same compound?
Answer: 2.14 µM

Question: And the LC50 [4]?
Answer: > 100 µM

Question: And the TGI ([4]; read-out: pTGI (converted))?
Answer: 7.24 µM

Question: What about the GI50 (A549) of the same compound?
Answer: 20.9 µM

Question: What about the LC50 (A549) of the same compound?
Answer: > 100 µM

Question: What about the TGI (A549; read-out: pTGI (converted)) of the same compound?
Answer: 50.1 µM

Question: What about the GI50 (NCI-H23) of the same compound?
Answer: 17 µM

Question: And the LC50 (50% net cell kill concentration) (NCI-H23)?
Answer: 91.2 µM

Question: What about the TGI (NCI-H23; read-out: pTGI (converted)) of the same compound?
Answer: 39.8 µM

Question: And the GI50 (NCI-H460 [5])?
Answer: 24 µM

Question: What about the LC50 (50% net cell kill) (NCI-H460 [5]) of the same compound?
Answer: > 100 µM

Question: And the TGI (NCI-H460 [5]; read-out: pTGI (converted))?
Answer: 91.2 µM

Question: What about the GI50 (COLO 205) of the same compound?
Answer: 7.94 µM

Question: What about the LC50 (50% net cell kill) (COLO 205) of the same compound?
Answer: > 100 µM

Question: And the TGI (COLO 205; read-out: pTGI (converted))?
Answer: > 100 µM

Question: What about the GI50 (SW-620) of the same compound?
Answer: 5.25 µM

Question: And the CC50 (SW-620; [8])?
Answer: > 100 µM

Question: What about the TGI (SW-620; read-out: pTGI (converted)) of the same compound?
Answer: > 100 µM

Question: What about the GI50 (SF-268 [6]) of the same compound?
Answer: 14.8 µM

Question: And the LC50 (SF-268 [6])?
Answer: > 100 µM

Question: And the TGI (SF-268 [6]; read-out: pTGI (converted))?
Answer: 60.3 µM

Question: And the GI50 (SF-295)?
Answer: 13.2 µM

Question: What about the LC50 (50% net cell kill) (SF-295) of the same compound?
Answer: 58.9 µM

Question: What about the TGI (SF-295; read-out: pTGI (converted)) of the same compound?
Answer: 28.2 µM

Question: What about the GI50 (SNB-19) of the same compound?
Answer: 25.7 µM

Question: And the LC50 (SNB-19)?
Answer: > 100 µM

Question: And the TGI (SNB-19; read-out: pTGI (converted))?
Answer: > 100 µM

Question: And the GI50 (U-251)?
Answer: 17 µM

Question: What about the LC50 (50% net cell kill) (U-251) of the same compound?
Answer: 89.1 µM

Question: What about the TGI (U-251; read-out: pTGI (converted)) of the same compound?
Answer: 38.9 µM

Question: What about the GI50 (M14) of the same compound?
Answer: 4.27 µM

Question: And the CC50 (M14; [8])?
Answer: 33.9 µM

Question: What about the TGI (M14; read-out: pTGI (converted)) of the same compound?
Answer: 7.76 µM

Question: And the GI50 (SK-MEL-28)?
Answer: 13.5 µM

Question: What about the CC50 (SK-MEL-28; [8]) of the same compound?
Answer: 67.6 µM

Question: And the TGI (SK-MEL-28; read-out: pTGI (converted))?
Answer: 30.2 µM

Question: And the GI50 (SK-MEL-5)?
Answer: 10 µM

Question: What about the CC50 (SK-MEL-5; [8]) of the same compound?
Answer: 77.6 µM

Question: What about the TGI (SK-MEL-5; read-out: pTGI (converted)) of the same compound?
Answer: 27.5 µM

Question: What about the GI50 (UACC-257) of the same compound?
Answer: 12.9 µM

Question: And the CC50 (UACC-257; [8])?
Answer: 55 µM

Question: And the TGI (UACC-257; read-out: pTGI (converted))?
Answer: 26.9 µM

Question: And the GI50 (UACC-62)?
Answer: 12.9 µM

Question: What about the CC50 (UACC-62; [8]) of the same compound?
Answer: 53.7 µM

Question: What about the TGI (UACC-62; read-out: pTGI (converted)) of the same compound?
Answer: 26.3 µM

Question: And the GI50 (IGROV-1)?
Answer: 11.5 µM

Question: And the CC50 (IGROV-1; [8])?
Answer: > 100 µM

Question: And the TGI (IGROV-1; read-out: pTGI (converted))?
Answer: 40.7 µM

Question: And the GI50 (OVCAR-4)?
Answer: 2.69 µM

Question: What about the CC50 (OVCAR-4; [8]) of the same compound?
Answer: 52.5 µM

Question: And the TGI (OVCAR-4; read-out: pTGI (converted))?
Answer: 7.41 µM

Question: And the GI50 (OVCAR-8)?
Answer: 6.76 µM

Question: And the CC50 (OVCAR-8; [8])?
Answer: > 100 µM

Question: What about the TGI (OVCAR-8; read-out: pTGI (converted)) of the same compound?
Answer: 33.9 µM

Question: What about the GI50 (SK-OV-3) of the same compound?
Answer: 21.9 µM

Question: And the CC50 (SK-OV-3; [8])?
Answer: > 100 µM

Question: What about the TGI (SK-OV-3; read-out: pTGI (converted)) of the same compound?
Answer: 46.8 µM

Question: What about the GI50 (RXF 393) of the same compound?
Answer: 19.1 µM

Question: What about the CC50 (RXF 393; [8]) of the same compound?
Answer: > 100 µM

Question: What about the TGI (RXF 393; read-out: pTGI (converted)) of the same compound?
Answer: > 100 µM

Question: What about the GI50 (TK-10) of the same compound?
Answer: 16.6 µM

Question: What about the CC50 (TK-10; [8]) of the same compound?
Answer: 64.6 µM

Question: And the TGI (TK-10; read-out: pTGI (converted))?
Answer: 32.4 µM

Question: What about the GI50 (PC-3) of the same compound?
Answer: 8.32 µM

Question: What about the CC50 (PC-3; [8]) of the same compound?
Answer: 83.2 µM

Question: And the TGI (PC-3; read-out: pTGI (converted))?
Answer: 27.5 µM

Question: And the GI50 (DU-145)?
Answer: 0.46 µM

Question: What about the CC50 (DU-145; [8]) of the same compound?
Answer: > 100 µM

Question: And the TGI (DU-145; read-out: pTGI (converted))?
Answer: 87.1 µM

Question: And the GI50 (MDA-MB-231)?
Answer: 11.2 µM

Question: What about the CC50 (MDA-MB-231; [8]) of the same compound?
Answer: 79.4 µM

Question: And the TGI (MDA-MB-231; read-out: pTGI (converted))?
Answer: 29.5 µM

Question: And the GI50 (MDA-MB-435)?
Answer: 1.95 µM

Question: And the CC50 (MDA-MB-435; [8])?
Answer: 8.51 µM

Question: What about the TGI (MDA-MB-435; read-out: pTGI (converted)) of the same compound?
Answer: 4.07 µM

Question: And the GI50 (MCF7 [7])?
Answer: 25.7 µM

Question: And the CC50 (MCF7 [7]; [8])?
Answer: > 100 µM

Question: What about the TGI (MCF7 [7]; read-out: pTGI (converted)) of the same compound?
Answer: > 100 µM
